Most compounds without a hit are left out; they make up all but 2.3% or so of the library.
STAT3 blocker = inhibitors of IL-6 induced STAT3 signaling | U3A cells, IL-6 STAT3-luciferase reporter, luminescence; host cell line lacks STAT1 | actives 0.89% (n = 190,000) | inhibition, % at 5.5 µM;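 active = inhibition above the mean inhibition across all screened compounds plus 3 SD, cut at about 44% in these data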;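 note: 0% = DMSO only wells and 100% = 100 µM nifuroxazide control wells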
TRAIL sens C8 = caspase-8 TRAIL sensitization; actives 1% (n = 360,000); AID 624354; inhibition (viability loss, TRAIL sensitization), % at 10 µM; NB7+C8 cells + TRAIL, ATPlite viability luminescence;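 active = compounds causing at least 50% loss of cell viability in the single-dose screen, relative to plate controls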
HSP90 refold inh = inhibitors of HSP90 luciferase refolding in rabbit reticulocyte lysate; inhibition, % at 5.6 µM; actives 0.91% (n = 290,000); luciferase refolding luminescence, 3 h;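 active = inhibition above the screen-wide mean plus 3 SD, computed separately per campaign, cut at about 16% in these data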;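 note: 0% = DMSO wells and 100% = 60 µM geldanamycin wells; inhibitors lower the luminescence because luciferase stays unfolded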
PPC-1+TRAIL kill = kills PPC-1 cancer cells in the presence of TRAIL; actives 0.41% (n = 220,000); AID 1443; cell killing (% activity), % at 4 µM or 5 µM; PPC-1 cells + TRAIL, ATPLite viability luminescence;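 active = cell killing above 50% in the first pass at 4 µM, then a duplicate retest at 5 µM averaging 50% or more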;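 note: plate controls were cells with TRAIL plus DMSO for no effect and medium-only wells lacking cells for full effect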
STAT1 inh = STAT1 signaling inhibition; actives 0.35% (n = 200,000); NIH 3T3 STAT1-luciferase reporter, IFN-gamma, luminescence; inhibition, % at 5.5 µM; AID 920;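 active = inhibition above a set limit, the mean inhibition across all tested compounds plus 3 SD, cut at about 34% in these data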;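 note: 0% = IFN-gamma with DMSO and 100% = IFN-gamma with 300 µM nifuroxazide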
STAT3 act-1 = increases IL-6 driven STAT3 reporter signal. U3A cells, IL-6 STAT3-luciferase reporter, luminescence; 100% = signal with IL-6 EC80 alone. AID 871. activation (% of control), % at 5.6 µM. actives 0.91% (n = 190,000);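 active = activation above the screen-wide mean of compound activation plus 3 SD, cut at about 130% in these data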;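 note: 0% = background luminescence of wells with medium and substrate only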
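Assay system – human STAT1-deficient U3A cells with stable STAT3-luciferase reporter · Also added – IL-6 (33 ng/mL) · Schedule – compound 1 h, then IL-6 6 h at 37 °C · Technique – reporter luminescence signal · Evaluation – % activation versus median of IL-6-stimulated wells · Benchmarks – IL-6-only wells as 100% reference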
STAT3 act-2 = confirmation of STAT3 signaling activators; shares compounds with STAT3 act-1; U3A STAT3-luciferase reporter, IL-6 potentiation, luminescence; U3A cells lack STAT1; 100 means same as IL-6 alone; potentiation (% of control), % at 5.7 µM; actives 64% (n = 1,200); AID 1267;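 active = percent activation of the STAT3 luciferase reporter above a set limit taken from the earlier primary screen, cut at about 130% in these data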;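 note: 0% = background signal of medium plus substrate and 100% = median of IL-6 with DMSO wells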
NFkB act 2 = activates NF-kappaB, counter-screen to STAT3 activators; shares compounds with STAT3 act-1; actives 11% (n = 1,200); human cells, NF-kappaB reporter activation; AID 1309; activation (% of control), % at 5.7 µM; in the data active = activation above about 120%;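 note: reporter induced by TNF-alpha stimulation; 100% = median of stimulated DMSO wells and 0% = no signal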
STAT1 act = counter-screen for STAT3 activators: STAT1 activation. shares compounds with STAT3 act-1. NIH 3T3 STAT1-luciferase reporter, IFN-gamma, luminescence. activation (% of control), % at 5.7 µM. actives 13% (n = 1,200);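 active = activation above the solvent-only control well mean plus 3 SD, set per screening run, cut at about 120% in these data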;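 note: 100% = IFN-gamma with DMSO median signal so 100% means no change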
* marks the source's active call; other numbers are inactive results; x = no result shown.

SMILES | STAT3 blocker | TRAIL sens C8 | HSP90 refold inh | PPC-1+TRAIL kill | STAT1 inh | STAT3 act-1 | STAT3 act-2 | NFkB act 2 | STAT1 act
O=C(O)c1ccc(NC2=C(N3CCOCC3)C(=O)c3ccccc3C2=O)cc1 | 9 | 13 | 3 | 27 | -1 | 91 | x | x | x
Cc1cccc(NS(=O)(=O)c2cc(C(=O)OCC(=O)Nc3cc(C)on3)ccc2C)c1 | -47 | 8 | 3 | -10 | -2 | 147* | 132 | 91 | 99
Cc1c(C(=O)Nc2nc3ccccc3[nH]2)oc2c(Cl)cccc12 | -46 | 8 | -5 | 10 | -6 | 143* | 178* | 121* | 122*
O=C(Nc1ccccc1Cl)c1cc(S(=O)(=O)N2CCCC(C(=O)O)C2)ccc1F (centres undefined) | 2 | -8 | -3 | 18 | -2 | 99 | x | x | x
COc1cc(/C=N/NC(=O)c2cccc(NC(=O)c3ccccc3Cl)c2)ccc1O | 11 | -4 | 4 | -1 | -2 | 93 | x | x | x
CCNC(=O)NC(=O)CSc1nnc(-c2c[nH]c3ccccc23)o1 | x | -10 | -3 | x | x | x | x | x | x
COc1cc(OC)cc(C(=O)Nn2c(C)nc3ccccc3c2=O)c1 | -7 | 24 | 0 | 12 | -1 | 109 | x | x | x
COc1ccc(-c2nc(C#N)c(N3CCN(c4cccc(Cl)c4)CC3)o2)cc1OC | x | -14 | x | 12 | x | x | x | x | x
COc1ccc(N(C(C)=O)c2nc(C)cc(C)c2C#N)c(OC)c1 | -60 | -1 | 2 | 12 | 0 | 154* | 157* | 103 | 100
c1ccc2nc3c(cc2c1)CCCCC3 | x | -18 | -2 | 3 | x | x | x | x | x
Cc1cccc(Nc2nnc(SC/C(O)=C(\C#N)c3nc4ccccc4[nH]3)s2)c1C | -63 | 25 | -4 | 9 | 16 | 148* | 145* | 103 | 90
COc1ccc(C2c3[nH]c4ccccc4c3CCN2CCCn2cccn2)c(C)c1C (centres undefined) | -67 | 8 | -9 | 21 | 2 | 163* | 163* | 101 | 95
CN=C1NN=C(c2cc(C)n(-c3c(C)n(C)n(-c4ccccc4)c3=O)c2C)CS1 | -3 | 6 | 2 | 25 | 0 | 103 | x | x | x
C[C@@H](C(=O)Nc1ccc2c(c1)OCO2)n1c(=O)[nH]c2ccccc2c1=O | x | -4 | 5 | x | x | x | x | x | x
C/C(=N\Nc1ccc(F)cc1F)c1ccc(F)cc1 | 20 | x | -1 | 24 | -14 | 86 | x | x | x
CC(=O)NCCC(=O)N1CCc2c([nH]c3ccccc23)C1c1cccc(Cl)c1 (centres undefined) | -55 | -4 | 2 | -5 | -6 | 150* | 143* | 101 | 91
CC(=O)Oc1ccc(C2C3=C(CC(C)(C)CC3=O)Nc3cc4c(cc32)OCCO4)cc1 (centres undefined) | 16 | 0 | 3 | 2 | 11 | 87 | x | x | x
CCN(CC)S(=O)(=O)c1ccc(-c2nnc3sc4cccc(C)c4n23)cc1 | -54 | 7 | -2 | -4 | 4 | 148* | 160* | 110 | 107
Cc1cccc(OCC(=O)N(Cc2nnc(-c3ccccc3Cl)o2)C2CC2)c1 | x | -12 | x | x | x | x | x | x | x
Oc1[nH]c2ccccc2c1/C=N/N1CCCCC1 | -50 | 13 | -1 | 22 | -8 | 145* | 103 | 100 | 103
N/C(=N\OC(=O)c1cccc2ccccc12)c1ccc(Br)cc1 | -46 | 2 | 1 | 34 | 3 | 139* | 135* | 107 | 106
O=C(CSc1ccc([N+](=O)[O-])cc1)Nc1cccc(S(=O)(=O)Nc2ccccc2F)c1 | 15 | 0 | 5 | 32 | 13 | 93 | x | x | x
O=C(CCSc1ccccc1)Nc1ccc(S(=O)(=O)N2CCOCC2)cc1 | -2 | -3 | -3 | -3 | 7 | 100 | x | x | x
N#Cc1ccccc1COC(=O)c1cc(S(=O)(=O)N2CCOCC2)ccc1F | x | 0 | x | x | x | x | x | x | x
COc1ccc(C2NC(=O)CS2)cc1OC (centres undefined) | -9 | -7 | -4 | -3 | -5 | 110 | x | x | x

High-throughput results from PubChem.
